This is an account of results in ChEMBL document CHEMBL1149671, “Enantiopure five-membered cyclicdiamine derivatives as potent and selective inhibitors of factor Xa. Improving in vitro metabolic stability via core modifications” (Bioorg Med Chem Lett, 2007).

In one data set the target is Coagulation factor X (Homo sapiens, UniProt P00742). The data set can be described thus: Inhibition of human factor 10a.
For a further data set, the system named is Liver microsomes. The data set can be described thus: Metabolic stability in human liver microsomes assessed as microsomal intrinsic clearance rate. It is filed as ADME, Microsome. The procedure, abridged:
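Human liver microsomes, 10-min incubation. Metabolic stability given as % compound remaining. Microsomal intrinsic clearance rate (nmol/min/mg) is based on the % remaining after 10 min.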
(Microsomes from liver hold many membrane-bound enzymes, among them those of drug oxidation.)

The nature of data set [1]: Cytotoxicity against HEK cells. It is filed as cell-based. To be noted: Homo sapiens, HEK293.

The structures appear in SMILES notation.

Coagulation factor X, sequence (P00742 41-179 limits assumed): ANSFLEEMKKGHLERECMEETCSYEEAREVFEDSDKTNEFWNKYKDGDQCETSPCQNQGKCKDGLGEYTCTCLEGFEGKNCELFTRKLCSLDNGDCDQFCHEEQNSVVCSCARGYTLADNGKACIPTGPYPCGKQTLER
Coagulation factor X, sequence (P00742 235-488 limits assumed): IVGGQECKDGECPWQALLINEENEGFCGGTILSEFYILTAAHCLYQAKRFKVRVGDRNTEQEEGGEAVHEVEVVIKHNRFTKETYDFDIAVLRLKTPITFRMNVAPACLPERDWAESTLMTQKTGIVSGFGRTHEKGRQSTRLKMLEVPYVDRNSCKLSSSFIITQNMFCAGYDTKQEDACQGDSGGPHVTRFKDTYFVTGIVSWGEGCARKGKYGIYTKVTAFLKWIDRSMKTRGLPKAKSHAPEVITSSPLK

On to `O=C(N[C@@H]1Cc2ccccc2[C@@H]1NC(=O)c1ccc(-n2ccccc2=O)cc1)c1ccc2c(Cl)c[nH]c2c1`, for which the Ki – broadly, the dissociation constant of the complex between target and ligand, obtained from inhibition or displacement – on Coagulation factor X was determined as 1 nM. Consider `CCOC(=O)N1C[C@H](NC(=O)c2ccc(-n3ccccc3=O)cc2)[C@H](NC(=O)c2ccc3c(Cl)c[nH]c3c2)C1`, for which the affinity on Coagulation factor X corresponds to a Ki of 2.8 nM. Turning to `CN(C)C(=O)N1C[C@H](NC(=O)c2ccc(-n3ccccc3=O)cc2)[C@H](NC(=O)c2ccc(Cl)s2)C1`, the CL in the data set with Liver microsomes was found to be 0 nmol/mg/min. The same compound yielded a Ki at Coagulation factor X of 0.56 nM. Moreover, the IC50 (as a rule, the concentration that gives 50% inhibition) in data set [1] was greater than 100000 nM. `O=C(N[C@H]1CN(C(=O)OCC2c3ccccc3-c3ccccc32)C[C@H]1NC(=O)c1ccc(Cl)s1)c1ccc(-n2ccccc2=O)cc1` registered a Ki on Coagulation factor X of 4.5 nM.

On Coagulation factor X, `COC(=O)C1C[C@H](NC(=O)c2ccc(-n3ccccc3=O)cc2)[C@H](NC(=O)c2ccc3c(Cl)c[nH]c3c2)C1` (stereo not given in full) gave a Ki of 3 nM. Turning to `O=C(N[C@@H]1Cc2ccccc2[C@@H]1NC(=O)c1ccc2c(Cl)c[nH]c2c1)c1ccc(-n2ccccc2=O)cc1`, the Ki at Coagulation factor X is 0.21 nM. Regarding `CS(=O)(=O)N1C[C@H](NC(=O)c2ccc(-n3ccccc3=O)cc2)[C@H](NC(=O)c2ccc(Cl)s2)C1`, the CL in the data set with Liver microsomes came out at 0 nmol/mg/min. The compound further registered a Ki on Coagulation factor X of 0.44 nM. Moreover, the IC50 in data set [1] is greater than 100000 nM. `CC(C)S(=O)(=O)N1C[C@H](NC(=O)c2ccc(-n3ccccc3=O)cc2)[C@H](NC(=O)c2ccc(Cl)s2)C1` showed a Ki on Coagulation factor X of 1.7 nM. Moreover, the IC50 in data set [1] was greater than 100000 nM. `COC(=O)[C@H]1C[C@H](NC(=O)c2ccc(-n3ccccc3=O)cc2)[C@H](NC(=O)c2ccc(Cl)s2)C1` displayed a Ki on Coagulation factor X of 0.53 nM. That is a sub-nanomolar value. The same measure, in the same setting: in the case of `O=C(N[C@H]1COC[C@H]1NC(=O)c1ccc2c(Cl)c[nH]c2c1)c1ccc(-n2ccccc2=O)cc1` it was 2.6 nM; in that of `O=C(N[C@H]1C[C@H](C(=O)NC2CC2)C[C@H]1NC(=O)c1ccc(Cl)s1)c1ccc(-n2ccccc2=O)cc1`, 1.6 nM.

Regarding `CNC(=O)N1C[C@H](NC(=O)c2ccc(-n3ccccc3=O)cc2)[C@H](NC(=O)c2ccc(Cl)s2)C1`, in the data set on Liver microsomes, the CL is listed as 0 nmol/mg/min. In addition, at Coagulation factor X, the affinity corresponds to a Ki of 1.1 nM. In data set [1], this compound came in with a half-inhibitory concentration (IC50) greater than 100000 nM. At Coagulation factor X, `O=C(N[C@H]1CN(C(=O)c2ccccc2)C[C@H]1NC(=O)c1ccc(Cl)s1)c1ccc(-n2ccccc2=O)cc1` had a Ki of 2.2 nM. This compound came in with an IC50 in data set [1] greater than 100000 nM. In the case of `O=C(N[C@@H]1c2ccccc2C[C@@H]1NC(=O)c1ccc(Cl)s1)c1ccc(-n2ccccc2=O)cc1`, the affinity at Coagulation factor X, expressed as Ki, was 10900 nM. In other words, the double-digit micromolar range. `COCCNC(=O)[C@H]1C[C@H](NC(=O)c2ccc(-n3ccccc3=O)cc2)[C@H](NC(=O)c2ccc(Cl)s2)C1` yielded a Ki on Coagulation factor X of 2.9 nM. The same measure, in the same setting: in the case of `CN(C)C(=O)[C@H]1C[C@H](NC(=O)c2ccc(-n3ccccc3=O)cc2)[C@H](NC(=O)c2ccc(Cl)s2)C1` it was 2.1 nM.

`CC(C)(C)C(=O)N1C[C@H](NC(=O)c2ccc(-n3ccccc3=O)cc2)[C@H](NC(=O)c2ccc(Cl)s2)C1` registered a Ki on Coagulation factor X of 1.7 nM. In data set [1], this compound had an IC50 greater than 100000 nM.

In the case of `O=C(N[C@H]1C[C@H](C(=O)N2CCOCC2)C[C@H]1NC(=O)c1ccc(Cl)s1)c1ccc(-n2ccccc2=O)cc1`, the Ki on Coagulation factor X was determined as 1.6 nM.

On Coagulation factor X, `O=C(N[C@H]1Cc2ccccc2[C@H]1NC(=O)c1ccc(-n2ccccc2=O)cc1)c1ccc2c(Cl)c[nH]c2c1` yielded a Ki of 7.9 nM. This Ki is about 4.9-fold higher than that of the compound before. `O=C(N[C@H]1CN(C(=O)OCC2c3ccccc3-c3ccccc32)C[C@H]1NC(=O)c1ccc2c(Cl)c[nH]c2c1)c1ccc(-n2ccccc2=O)cc1` displayed a Ki at Coagulation factor X of 163 nM. The IC50 in data set [1] was greater than 100000 nM.

`O=C(N[C@@H]1Cc2ccccc2[C@@H]1NC(=O)c1ccc(Cl)s1)c1ccc(-n2ccccc2=O)cc1` displayed a Ki on Coagulation factor X of 230 nM. This counts as sub-micromolar. Same read-out and setting: in the case of `O=C(N[C@H]1CNC[C@H]1NC(=O)c1ccc2c(Cl)c[nH]c2c1)c1ccc(-n2ccccc2=O)cc1` it was 18 nM. Consider `COC(=O)N1C[C@H](NC(=O)c2ccc(-n3ccccc3=O)cc2)[C@H](NC(=O)c2ccc(Cl)s2)C1`, for which, in the data set on Liver microsomes, the CL worked out at 0 nmol/mg/min. The compound also yielded a Ki on Coagulation factor X of 0.74 nM. In data set [1], this compound yielded an IC50 greater than 100000 nM. Consider `CC(=O)N1C[C@H](NC(=O)c2ccc(-n3ccccc3=O)cc2)[C@H](NC(=O)c2ccc3c(Cl)c[nH]c3c2)C1`, for which the Ki on Coagulation factor X worked out at 3.9 nM. Take `COCCOC(=O)N1C[C@H](NC(=O)c2ccc(-n3ccccc3=O)cc2)[C@H](NC(=O)c2ccc(Cl)s2)C1`: the Ki at Coagulation factor X was determined as 0.93 nM. For the same compound, in data set [1], the IC50 was greater than 100000 nM. The compound `CCC(=O)N1C[C@H](NC(=O)c2ccc(-n3ccccc3=O)cc2)[C@H](NC(=O)c2ccc(Cl)s2)C1` had a Ki at Coagulation factor X of 2 nM. Moreover, in data set [1], the IC50 was greater than 100000 nM. With `COC(=O)C1C[C@H](NC(=O)c2ccc(-n3ccccc3=O)cc2)[C@H](NC(=O)c2ccc(Cl)s2)C1` (stereo not given in full), the inhibition constant (Ki) on Coagulation factor X was found to be 0.39 nM.

For the compound `O=C(N[C@H]1CNC[C@H]1NC(=O)c1ccc(Cl)s1)c1ccc(-n2ccccc2=O)cc1`, in the data set with Liver microsomes, the CL is listed as 0 nmol/mg/min. At Coagulation factor X, this compound showed an inhibitory constant (Ki) of 9.5 nM. This compound also returned an IC50 in data set [1] greater than 100000 nM. On Coagulation factor X, `O=C(N[C@H]1Cc2ccccc2[C@H]1NC(=O)c1ccc(Cl)s1)c1ccc(-n2ccccc2=O)cc1` showed a Ki of 27 nM.

At Coagulation factor X, `O=C(N[C@H]1Cc2ccccc2[C@H]1NC(=O)c1ccc2c(Cl)c[nH]c2c1)c1ccc(-n2ccccc2=O)cc1` returned a Ki of 0.84 nM. This Ki is about 32-fold lower than that of the compound before. Turning to `CC(C)C(=O)N1C[C@H](NC(=O)c2ccc(-n3ccccc3=O)cc2)[C@H](NC(=O)c2ccc(Cl)s2)C1`, the CL in the data set with Liver microsomes is recorded as 0 nmol/mg/min. On Coagulation factor X, this compound gave a Ki of 1.3 nM. The IC50 in data set [1] is greater than 100000 nM. On Coagulation factor X, `O=C(N[C@H]1CN(C(=O)C2CC2)C[C@H]1NC(=O)c1ccc(Cl)s1)c1ccc(-n2ccccc2=O)cc1` displayed an inhibition constant Ki of 2.1 nM. The same compound had an IC50 in data set [1] greater than 100000 nM.

With `O=C(N[C@H]1CN(C(=O)N2CCCC2)C[C@H]1NC(=O)c1ccc(Cl)s1)c1ccc(-n2ccccc2=O)cc1`, the affinity at Coagulation factor X corresponds to a Ki of 1.7 nM. The same compound registered an IC50 in data set [1] greater than 100000 nM.

On Coagulation factor X, `COCC(=O)N1C[C@H](NC(=O)c2ccc(-n3ccccc3=O)cc2)[C@H](NC(=O)c2ccc(Cl)s2)C1` yielded a Ki of 0.36 nM. Also, the IC50 in data set [1] is greater than 100000 nM.
